Values after ≈ are worked out from the molar mass of the structure shown. Active and inactive are the calls of the source. No cut-off for these calls is given here.
How the values were obtained:
Pyrenophora teres = assay: Antifungal activity against Pyrenophora teres assessed as inhibition of radial growth on potato dextrose; type: functional, organism-based
Podosphaera fuliginea [1] = assay: Fungicidal activity against Podosphaera fuliginea inoculated in […] placed in growth room after 24 hr incubation assessed as direct protection after 6 to 10 days; type: functional
Bipolaris maydis = assay: Antifungal activity against Cochliobolus heterostrophus assessed as inhibition of radial growth on potato dextrose; type: functional, organism-based
Procedure, shortened: (§1)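 Radial growth inhibition on potato dextrose or Czapek agar across 100-0.1 mg L-1. ED50 calculated for each compound.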

Uromyces appendiculatus [2] = assay: Fungicidal activity against Uromyces appendiculatus inoculated in Phaseolus vulgaris placed in growth room after 24 hr incubation assessed as direct protection after 6 to 10 days; type: functional
Procedure, shortened: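 Bean plants grown at 22 ± 1 °C, 80 ± 10% RH. Compound in acetone/water (1:4 v/v) with Tween 20 (0.4 mg mL-1) was sprayed on leaves until moist at 100 to 0.001 mg L-1. One day later leaves were inoculated with U. appendiculatus uredospores (1 × 10^5 spores mL-1), held 24 h at 22 ± 2 °C and 100% RH, then moved to the growth room. Scored at 6, 8 and 10 days as MIC.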

Fusarium graminearum = assay: Antifungal activity against Fusarium graminearum assessed as inhibition of radial growth on potato dextrose; type: functional, organism-based; procedure, shortened: as §1
Oculimacula yallundae = assay: Antifungal activity against Oculimacula yallundae assessed as inhibition of radial growth on potato dextrose; type: functional, organism-based; procedure, shortened: as §1
Podosphaera fuliginea [3] = assay: Fungicidal activity against Podosphaera fuliginea inoculated in […] placed in growth room after 24 hr incubation assessed as disease cure after 24 hr of inoculation; type: functional
Botrytis cinerea = assay: Antifungal activity against Botryotinia fuckelianaassessed as inhibition of radial growth on potato dextrose; type: functional, organism-based; procedure, shortened: as §1
Cercospora beticola = assay: Antifungal activity against Cercospora beticola assessed as inhibition of radial growth on potato dextrose; type: functional, organism-based; procedure, shortened: as §1
Ustilago maydis [4] = assay: Antifungal activity against Ustilago maydis assessed as inhibition of radial growth on potato dextrose; type: functional, organism-based; conditions: Mycosarcoma maydis
[5] = molecular target: T1, Lanosterol 14-alpha demethylase (Mycosarcoma maydis, UniProt P49602); assay: Inhibition of 14alpha-demethylase Ustilago maydis ATCC 14826 assessed as reduction in 14alpha-methylfecosterol; conditions: read-out: I50 (converted)
T1 sequence (P49602 whole entry): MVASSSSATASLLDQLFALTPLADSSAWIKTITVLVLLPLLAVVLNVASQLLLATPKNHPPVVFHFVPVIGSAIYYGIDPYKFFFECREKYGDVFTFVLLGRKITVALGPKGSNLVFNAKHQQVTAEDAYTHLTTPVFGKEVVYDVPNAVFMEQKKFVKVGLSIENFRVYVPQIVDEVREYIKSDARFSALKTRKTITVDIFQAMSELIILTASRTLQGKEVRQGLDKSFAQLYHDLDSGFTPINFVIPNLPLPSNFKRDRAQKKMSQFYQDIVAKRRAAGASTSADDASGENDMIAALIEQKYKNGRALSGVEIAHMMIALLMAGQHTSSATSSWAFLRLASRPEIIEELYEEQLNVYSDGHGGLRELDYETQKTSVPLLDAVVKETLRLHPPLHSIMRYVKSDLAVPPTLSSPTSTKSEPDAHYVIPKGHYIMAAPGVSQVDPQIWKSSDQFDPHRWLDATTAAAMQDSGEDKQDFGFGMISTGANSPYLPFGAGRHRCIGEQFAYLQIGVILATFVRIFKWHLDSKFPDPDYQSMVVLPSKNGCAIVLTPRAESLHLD
Procedure, shortened: (§2)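 Actively growing broth cultures of U. maydis ATCC 14826 were incubated 18 h with increasing compound concentrations. Sterols were then extracted and analysed, and 14α-demethyl and 14α-methyl sterols quantified.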

[6] = molecular target: T2, Lanosterol 14-alpha demethylase (Mycosarcoma maydis) (UniProt P49602); assay: Inhibition of 14alpha-demethylase Ustilago maydis ATCC 14826 assessed as reduction in ergosta-5,7-dien-3-ol; procedure, shortened: as §2
T2 sequence (whole entry): T1 sequence (P49602 whole entry)

[7] = molecular target: T2, Lanosterol 14-alpha demethylase (Mycosarcoma maydis); assay: Inhibition of 14alpha-demethylase Ustilago maydis ATCC 14826 assessed as reduction in ergosterol; procedure, shortened: as §2
Uromyces appendiculatus [8] = assay: Fungicidal activity against Uromyces appendiculatus inoculated in Phaseolus vulgaris placed in growth room after 24 hr incubation assessed as disease cure after 24 hr of inoculation; type: functional
Procedure, shortened: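 Bean rust curative test with the same plants, spray formulation (acetone/water 1:4 with Tween 20), 100 to 0.001 mg L-1 range and U. appendiculatus inoculum (1 × 10^5 spores mL-1). Compound applied 24 h after inoculation. Read-out expressed as MIC.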

[9] = molecular target: T2, Lanosterol 14-alpha demethylase (Mycosarcoma maydis); assay: Inhibition of 14alpha-demethylase Ustilago maydis ATCC 14826 assessed as reduction in eburicol at 20 mg/ml (reference value: 3.4%); design: scale not given: the % may be the effect or the level left; procedure, shortened: as §2
[10] = molecular target: T2, Lanosterol 14-alpha demethylase (Mycosarcoma maydis); assay: Inhibition of 14alpha-demethylase Ustilago maydis ATCC 14826 assessed as reduction in 14alpha-methylfecosterol at 20 mg/ml (reference value: 0.4%); design: scale not given: the % may be the effect or the level left; procedure, shortened: as §2
[11] = molecular target: T2, Lanosterol 14-alpha demethylase (Mycosarcoma maydis); assay: Inhibition of 14alpha-demethylase Ustilago maydis ATCC 14826 assessed as reduction in obtusifoliol at 20 mg/ml (reference value: 0.7%); design: scale not given: the % may be the effect or the level left; procedure, shortened: as §2
[12] = molecular target: T2, Lanosterol 14-alpha demethylase (Mycosarcoma maydis); assay: Inhibition of 14alpha-demethylase Ustilago maydis ATCC 14826 assessed as reduction in ergosterol at 20 mg/ml (reference value: 61%); design: scale not given: the % may be the effect or the level left; procedure, shortened: as §2
Ustilago maydis [13] = assay: Antifungal activity against Ustilago maydis sporidia assessed as swollen, multicellular and branched sporidia at 0.25 to 50 mg/ml measured after 18 hr by light microscopy; type: functional, organism-based; conditions: Mycosarcoma maydis
Procedure, shortened: (§3)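 U. maydis sporidia grown in Coursen and Sisler broth and treated at 0.25 to 50 mg mL-1 for 18 h. Cell morphology and division examined by interference contrast (Nomarski) and fluorescence microscopy.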

Ustilago maydis [14] = assay: Antifungal activity against Ustilago maydis sporidia assessed as cell division at 0.25 to 50 mg/ml by light microscopy; type: functional, organism-based; conditions: Mycosarcoma maydis; procedure, shortened: as §3

Structure (SMILES)	EC50 (Pyrenophora teres) [µg/mL]	MIC (Podosphaera fuliginea [1]) [µg/mL]	EC50 (Bipolaris maydis) [µg/mL]	MIC (Uromyces appendiculatus [2]) [µg/mL]	EC50 (Fusarium graminearum) [µg/mL]	EC50 (Oculimacula yallundae) [µg/mL]	MIC (Podosphaera fuliginea [3]) [µg/mL]	EC50 (Botrytis cinerea) [µg/mL]	EC50 (Cercospora beticola) [µg/mL]	EC50 (Ustilago maydis [4]) [µg/mL]	IC50 [5] [nM]	inhibition [6]	inhibition [7]	MIC (Uromyces appendiculatus [8]) [µg/mL]	Activity [9] [%]	Activity [10] [%]	Activity [11] [%]	Activity [12] [%]	Activity (Ustilago maydis [13])	Activity (Ustilago maydis [14])
Clc1ccc(C(COCc2ccc(-c3ccccc3)cc2)Cn2cncn2)c(Cl)c1 (racemic)	0.55 (≈ 1.25 µM)	10 (≈ 22.8 µM)	0.18 (≈ 0.411 µM)	28 (≈ 63.9 µM)	> 200	0.5 (≈ 1.14 µM)	6 (≈ 13.7 µM)	2.8 (≈ 6.39 µM)	0.18 (≈ 0.411 µM)	0.03 (≈ 0.0684 µM)	–	–	–	–	–	–	–	–	–	–
C=C(Cn1cncn1)c1ccc(Cl)cc1Cl	0.9 (≈ 3.54 µM)	8 (≈ 31.5 µM)	0.4 (≈ 1.57 µM)	150 (≈ 590 µM)	2.9 (≈ 11.4 µM)	0.45 (≈ 1.77 µM)	1 (≈ 3.94 µM)	4.5 (≈ 17.7 µM)	0.6 (≈ 2.36 µM)	0.8 (≈ 3.15 µM)	–	–	–	–	–	–	–	–	–	–
C=CCOC[C@@H](Cn1cncn1)c1ccc(Cl)cc1Cl	1.5 (≈ 4.8 µM)	90 (≈ 288 µM)	0.18 (≈ 0.577 µM)	25 (≈ 80.1 µM)	10 (≈ 32 µM)	0.28 (≈ 0.897 µM)	–	1.5 (≈ 4.8 µM)	< 0.1	0.09 (≈ 0.288 µM)	897	Active	Active	–	–	–	–	–	–	–
Clc1ccc(C(COCc2ccccc2)Cn2cncn2)c(Cl)c1 (racemic)	0.7 (≈ 1.93 µM)	50 (≈ 138 µM)	0.18 (≈ 0.497 µM)	30 (≈ 82.8 µM)	5 (≈ 13.8 µM)	0.35 (≈ 0.966 µM)	–	1.6 (≈ 4.42 µM)	0.2 (≈ 0.552 µM)	0.14 (≈ 0.386 µM)	–	–	–	35 (≈ 96.6 µM)	–	–	–	–	–	–
CC(C)(C)c1ccc(COCC(Cn2cncn2)c2ccc(Cl)cc2Cl)cc1 (racemic)	0.8 (≈ 1.91 µM)	10 (≈ 23.9 µM)	0.4 (≈ 0.956 µM)	25 (≈ 59.8 µM)	6.5 (≈ 15.5 µM)	1.2 (≈ 2.87 µM)	10 (≈ 23.9 µM)	3.8 (≈ 9.08 µM)	0.28 (≈ 0.669 µM)	0.1 (≈ 0.239 µM)	–	–	–	–	–	–	–	–	–	–
COc1ccc(COCC(Cn2cncn2)c2ccc(Cl)cc2Cl)cc1 (racemic)	0.45 (≈ 1.15 µM)	35 (≈ 89.2 µM)	0.15 (≈ 0.382 µM)	30 (≈ 76.5 µM)	10 (≈ 25.5 µM)	0.35 (≈ 0.892 µM)	–	1 (≈ 2.55 µM)	0.1 (≈ 0.255 µM)	0.07 (≈ 0.178 µM)	–	–	–	12 (≈ 30.6 µM)	–	–	–	–	–	–
C=CCOC[C@H](Cn1cncn1)c1ccc(Cl)cc1Cl	0.8 (≈ 2.56 µM)	100 (≈ 320 µM)	0.2 (≈ 0.641 µM)	100 (≈ 320 µM)	8.5 (≈ 27.2 µM)	0.4 (≈ 1.28 µM)	–	3 (≈ 9.61 µM)	0.25 (≈ 0.801 µM)	0.22 (≈ 0.705 µM)	1990	Active	Active	–	–	–	–	–	–	–
C=CCOCC(Cn1cncn1)c1ccc(Cl)cc1Cl (racemic)	1.4 (≈ 4.48 µM)	30 (≈ 96.1 µM)	0.16 (≈ 0.512 µM)	200 (≈ 641 µM)	8.5 (≈ 27.2 µM)	0.29 (≈ 0.929 µM)	–	1.5 (≈ 4.8 µM)	0.21 (≈ 0.673 µM)	0.22 (≈ 0.705 µM)	1730	–	–	28 (≈ 89.7 µM)	61.1	8.8	20.6	5.1	–	–
FC(F)C(F)(F)OCC(Cn1cncn1)c1ccc(Cl)cc1Cl (configuration not stated) [TETRACONAZOLE]	0.4 (≈ 1.07 µM)	0.05 (≈ 0.134 µM)	< 0.1	25 (≈ 67.2 µM)	4 (≈ 10.7 µM)	0.45 (≈ 1.21 µM)	0.9 (≈ 2.42 µM)	1.2 (≈ 3.22 µM)	0.12 (≈ 0.322 µM)	0.25 (≈ 0.672 µM)	–	–	–	25 (≈ 67.2 µM)	–	–	–	–	Active	Active

Source: ChEMBL document CHEMBL3045489, “Synthesis, fungicidal activity, and QSAR of a series of 2-dichlorophenyl-3-triazolylpropyl ethers” (J Agric Food Chem, 2000)
